Test results from ChEMBL document CHEMBL1131423, “N-(2-Benzoylphenyl)-L-tyrosine PPARgamma agonists. 2. Structure-activity relationship and optimization of the phenyl alkyl ether moiety” (J Med Chem, 1998).
Converted amounts (≈) assume the structure as drawn. The source made the active and inactive calls. The calls are words filed in the database; no cut-off is given here.

Key:
[1] = target: T1, Peroxisome proliferator-activated receptor gamma (Homo sapiens) (UniProt P37231); assay: Inhibition of Peroxisome proliferator activated receptor gamma
T1 sequence (whole entry): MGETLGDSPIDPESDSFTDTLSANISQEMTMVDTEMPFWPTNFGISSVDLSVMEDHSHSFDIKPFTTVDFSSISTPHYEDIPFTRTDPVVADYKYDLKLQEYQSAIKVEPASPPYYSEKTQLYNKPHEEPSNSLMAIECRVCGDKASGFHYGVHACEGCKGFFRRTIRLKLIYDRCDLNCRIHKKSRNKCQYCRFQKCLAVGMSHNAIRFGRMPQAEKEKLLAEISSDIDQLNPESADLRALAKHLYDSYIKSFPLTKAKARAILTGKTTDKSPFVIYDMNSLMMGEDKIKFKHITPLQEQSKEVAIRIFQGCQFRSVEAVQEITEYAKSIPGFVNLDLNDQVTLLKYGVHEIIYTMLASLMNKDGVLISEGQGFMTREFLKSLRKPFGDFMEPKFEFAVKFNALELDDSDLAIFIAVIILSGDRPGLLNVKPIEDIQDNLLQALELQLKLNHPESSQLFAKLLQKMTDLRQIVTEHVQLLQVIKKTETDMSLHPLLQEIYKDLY
How it was run: (§1)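 Competitive radioligand binding to PPARγ with [3H]BRL 49653 as the radioligand. […] It is converted to an apparent Ki by Ki = IC50/(1 + [L]/Kd), and results are given as pKi.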

[2] = target: T2, Peroxisome proliferator-activated receptor gamma (Homo sapiens, UniProt P37231); assay: Inhibition by 50% of in vitro binding to Peroxisome proliferator activated receptor gamma
T2 sequence (P37231 whole entry): T1 sequence (whole entry)

[3] = target: Peroxisome proliferator-activated receptor gamma (Homo sapiens) (UniProt P37231); assay: Compound was tested in vitro for inhibiting the 50% binding of Peroxisome proliferator activated receptor gamma; IA = Inactive
[4] = target: T3, Peroxisome proliferator-activated receptor alpha (Homo sapiens, UniProt Q07869); assay: In vitro transactivation of Peroxisome proliferator activated receptor alpha.; assay type: functional
T3 sequence (Q07869 whole entry): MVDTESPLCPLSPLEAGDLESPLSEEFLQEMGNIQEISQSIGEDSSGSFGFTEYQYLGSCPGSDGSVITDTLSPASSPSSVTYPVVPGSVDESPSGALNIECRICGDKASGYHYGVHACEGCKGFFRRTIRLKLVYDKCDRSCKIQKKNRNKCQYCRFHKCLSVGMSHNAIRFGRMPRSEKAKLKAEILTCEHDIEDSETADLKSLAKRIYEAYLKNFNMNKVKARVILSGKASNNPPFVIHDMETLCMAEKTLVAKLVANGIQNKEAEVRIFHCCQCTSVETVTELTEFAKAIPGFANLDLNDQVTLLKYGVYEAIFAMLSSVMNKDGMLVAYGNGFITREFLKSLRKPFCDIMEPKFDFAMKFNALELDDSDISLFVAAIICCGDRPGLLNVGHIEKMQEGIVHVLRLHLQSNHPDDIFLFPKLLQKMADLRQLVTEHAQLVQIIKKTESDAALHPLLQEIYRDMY

[5] = target: T3, Peroxisome proliferator-activated receptor alpha; assay: Tested in vitro for inhibiting the 50% binding of Peroxisome proliferator activated receptor alpha
[6] = target: T4, Peroxisome proliferator-activated receptor alpha (Homo sapiens) (UniProt Q07869); assay: Compound was tested in vitro for inhibiting the 50% binding of Peroxisome proliferator activated receptor alpha; IA = 'inactive'
T4 sequence (whole entry): T3 sequence (Q07869 whole entry)

[7] = The solubility determined by equilibrating an excess of solid material in 500 microL of simulated gastric fluid; assay type: ADME; conditions: read-out: S
How it was run: (§2)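 Samples are filtered (0.22 µm) and diluted in water/acetonitrile 60:40. The dissolved concentration is measured by reversed-phase HPLC on a phenyl column with 0.05% TFA water/acetonitrile (60:40), 1 mL/min, and UV detection at each compound's maximum. Results are in mg/mL.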

[8] = The solubility determined by equilibrating an excess of solid material in 500 microL of pH 7.4 phosphate buffer; assay type: ADME; conditions: read-out: S; how it was run: as §2
[9] = target: T1, Peroxisome proliferator-activated receptor gamma (Homo sapiens); assay: Compound was tested in vitro for inhibiting the 50% binding of Peroxisome proliferator activated receptor gamma; IA = Inactive; how it was run: as §1

With `O=C(c1ccccc1)c1ccccc1N[C@@H](Cc1ccc(OCC2COC(C3CCCCC3)O2)cc1)C(=O)O` (some centres not stated) the “Log Ki” value [1] was “inactive”.

For `COC(COc1ccc(C[C@H](Nc2ccccc2C(=O)c2ccccc2)C(=O)O)cc1)c1ccccc1` (some centres not stated), the Ki [2] was 0.794 µM.

With `Cc1cc(C(C)C)ccc1CCOc1ccc(C[C@H](Nc2ccccc2C(=O)c2ccccc2)C(=O)O)cc1` the “Log Ki” value [3] was “inactive”.

Work on `Cc1[nH]c(-c2ccccc2)nc1CCOc1ccc(C[C@H](Nc2ccccc2C(=O)c2ccccc2)C(=O)O)cc1` yielded an EC50 [4] greater than 10 µM and a Ki [5] greater than 3.02 µM.

`Cc1cc(-c2nc(CCOc3ccc(C[C@H](Nc4ccccc4C(=O)c4ccccc4)C(=O)O)cc3)c(C)s2)no1` gave an EC50 [4] of 1.82 µM and a Ki [5] of 0.178 µM.

`Cc1ccsc1-c1nc(CCOc2ccc(C[C@H](Nc3ccccc3C(=O)c3ccccc3)C(=O)O)cc2)c(C)o1` gave an EC50 [4] of 2.75 µM and a Ki [5] of 0.468 µM.

In the case of `O=C(c1ccccc1)c1ccccc1N[C@@H](Cc1ccc(O)cc1)C(=O)O`, the “Log Ki” value [1] is reported as “inactive”.

In the case of `CC(C)c1ccc(COc2ccc(C[C@H](Nc3ccccc3C(=O)c3ccccc3)C(=O)O)cc2)cc1`, the “Log Ki” value [6] is reported as “inactive”.

`Cc1sc(-c2ccncc2)nc1CCOc1ccc(C[C@H](Nc2ccccc2C(=O)c2ccccc2)C(=O)O)cc1` gave an EC50 [4] greater than 10 µM and a Ki [5] greater than 3.02 µM.

In the case of `Cc1ccc[n+]2c1=NC(C)C=2COc1ccc(C[C@H](Nc2ccccc2C(=O)c2ccccc2)C(=O)O)cc1` (some centres not stated), the “Log Ki” value [1] is reported as “inactive”.

With `Cc1cc(C)c(C)c(COc2ccc(C[C@H](Nc3ccccc3C(=O)c3ccccc3)C(=O)O)cc2)c1C` the “Log Ki” value [1] was “inactive”.

`Cc1sc(NCCCN(C)C)nc1CCOc1ccc(C[C@H](Nc2ccccc2C(=O)c2ccccc2)C(=O)O)cc1` gave an EC50 [4] greater than 10 µM and a Ki [5] greater than 3.02 µM.

For `C/C(=C\c1ccccc1)COc1ccc(C[C@H](Nc2ccccc2C(=O)c2ccccc2)C(=O)O)cc1`, the “Log Ki” value [1] was “inactive”.

In the case of `Cc1nc(COc2ccc(C[C@H](Nc3ccccc3C(=O)c3ccccc3)C(=O)O)cc2)n2nc(Cl)ccc12`, the “Log Ki” value [1] is reported as “inactive”.

`Cc1oc(-c2ccncc2)nc1CCOc1ccc(C[C@H](Nc2ccccc2C(=O)c2ccccc2)C(=O)O)cc1` gave a solubility thermodynamic [7] of 5 µg/mL (≈ 9.13 µM), a solubility thermodynamic [8] of 846 µg/mL (≈ 1540 µM) and an EC50 [4] greater than 10 µM. For the same molecule, the Ki [5] was greater than 3.02 µM.

With `COc1ccc(COc2ccc(C[C@H](Nc3ccccc3C(=O)c3ccccc3)C(=O)O)cc2)cc1` the “Log Ki” value [9] was “inactive”.

In the case of `Cc1ncsc1CCOc1ccc(C[C@H](Nc2ccccc2C(=O)c2ccccc2)C(=O)O)cc1`, the “Log Ki” value [6] is reported as “inactive”.

Molecule `COCCNc1nc(CCOc2ccc(C[C@H](Nc3ccccc3C(=O)c3ccccc3)C(=O)O)cc2)c(C)s1` has a solubility thermodynamic [7] of 210 µg/mL (≈ 375 µM), a solubility thermodynamic [8] of 210 µg/mL (≈ 375 µM) and an EC50 [4] greater than 10 µM. It also gave a Ki [5] of 1.86 µM.

With `Cc1nc(-c2ccccc2)nn1CCOc1ccc(C[C@H](Nc2ccccc2C(=O)c2ccccc2)C(=O)O)cc1` the solubility thermodynamic [7] was 1 µg/mL (≈ 1.83 µM), the solubility thermodynamic [8] was 4 µg/mL (≈ 7.32 µM) and the EC50 [4] was greater than 10 µM. It also gave a Ki [5] greater than 3.02 µM.

In the case of `Cc1oc(-c2ccccc2)nc1CCOc1ccc(C[C@H](Nc2ccccc2C(=O)c2ccccc2)C(=O)O)cc1` [FARGLITAZAR], the solubility thermodynamic [7] is reported as less than 1 µg/mL and the solubility thermodynamic [8] is reported as less than 1 µg/mL.

In the case of `Cc1oc(-c2ccc(F)cc2)nc1CCOc1ccc(C[C@H](Nc2ccccc2C(=O)c2ccccc2)C(=O)O)cc1`, the EC50 [4] is reported as 0.257 µM and the Ki [5] is reported as 0.0562 µM.

In the case of `O=C(c1ccccc1)c1ccccc1N[C@@H](Cc1ccc(OCCc2cc(Br)no2)cc1)C(=O)O`, the “Log Ki” value [9] is reported as “inactive”.

Work on `Cc1sc(-c2ccccc2)nc1CCOc1ccc(C[C@H](Nc2ccccc2C(=O)c2ccccc2)C(=O)O)cc1` yielded a solubility thermodynamic [7] of less than 1 µg/mL, a solubility thermodynamic [8] of 2 µg/mL (≈ 3.55 µM) and an EC50 [4] of 1.05 µM. The Ki [5] was 0.126 µM.

Molecule `Cc1sc(N2CCN(C)CC2)nc1CCOc1ccc(C[C@H](Nc2ccccc2C(=O)c2ccccc2)C(=O)O)cc1` has a solubility thermodynamic [7] greater than 6000 µg/mL, a solubility thermodynamic [8] of 10 µg/mL (≈ 17.1 µM) and an EC50 [4] of 6.46 µM. The Ki [5] was greater than 3.02 µM.

For `Cc1ccc[n+]2c1=NC(c1ccccc1)C=2COc1ccc(C[C@H](Nc2ccccc2C(=O)c2ccccc2)C(=O)O)cc1` (some centres not stated), the “Log Ki” value [1] was “inactive”.
